According to PMC11796557 (RSC Advances, 2025):

Columns and labels:
Format in all cases: cell-based
[1] = system: A549 (lung carcinoma); assay: MTT anticancer activity; conditions: Homo sapiens, A549, 48 h, read-out: IC50 A549
Outline: (§1)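 Cells kept in DMEM with 10% FBS, 1% penicillin–streptomycin and 1% L-glutamine at 37 °C, 5% CO₂. They were seeded at 10 000 per well and attached for 24 h, then exposed to varying concentrations (from a 10 mM DMSO stock) for 48 h. MTT (5 mg mL⁻¹) was added for 4 h, formazan dissolved in DMSO, and A570 read. IC50 was calculated. DMSO served as vehicle control and cisplatin or doxorubicin as positive control. Values are mean ± SD of three independent experiments (n = 9).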

[2] = system: MCF-7 (breast carcinoma); assay: MTT anticancer activity; conditions: Homo sapiens, MCF7, 48 h, read-out: IC50 MCF-7
Outline: as §1

[3] = system: HCT116 (colon carcinoma); assay: MTT anticancer activity; conditions: Homo sapiens, HCT-116, 48 h, read-out: IC50 HCT116
Outline: as §1

[4] = system: PC3 (prostate carcinoma); assay: MTT anticancer activity; conditions: Homo sapiens, 48 h, read-out: IC50 PC3
Outline: as §1

[5] = system: normal fibroblasts; assay: MTT cytotoxicity assay, normal fibroblasts; conditions: Fibroblast, 48 h, read-out: IC50 Fibroblasts
Outline: as §1

Compound | IC50 [1] | IC50 [2] | IC50 [3] | IC50 [4] | IC50 [5]
O=C1CCCc2c1c(O)cc(=O)n2-c1ccccc1 [Compound 3a, 4-Hydroxy-1-phenyl-7,8-dihydroquinoline-2,5(1H,6H)-dione] | 189 µM | 189 µM | 148 µM | 151 µM | > 500 µM
Cc1ccc(-n2c3c(c(O)cc2=O)C(=O)CCC3)cc1 [Compound 3b, 4-Hydroxy-1-(p-tolyl)-7,8-dihydroquinoline-2,5(1H,6H)-dione] | 159 µM | 213 µM | 162 µM | 239 µM | > 500 µM
O=C1CCCc2c1c(O)cc(=O)n2-c1ccc(Cl)cc1 [Compound 3c, 1-(4-Chlorophenyl)-4-hydroxy-7,8-dihydroquinoline-2,5(1H,6H)-dione] | 257 µM | 261 µM | 139 µM | 251 µM | > 500 µM
O=C1CCCc2c1c(O)cc(=O)n2-c1ccc(F)cc1 [Compound 3d, 1-(4-Fluorophenyl)-4-hydroxy-7,8-dihydroquinoline-2,5(1H,6H)-dione] | 98.5 µM | 34.2 µM | 46.5 µM | 65.9 µM | > 500 µM
COc1ccccc1-n1c2c(c(O)cc1=O)C(=O)CCC2 [Compound 3e, 4-Hydroxy-1-(2-methoxyphenyl)-7,8-dihydroquinoline-2,5(1H,6H)-dione] | 67 µM | 62.6 µM | 29.5 µM | 45 µM | > 500 µM
CC1(C)CC(=O)c2c(O)cc(=O)n(-c3ccccc3)c2C1 [Compound 3f, 4-Hydroxy-7,7-dimethyl-1-phenyl-7,8-dihydroquinoline-2,5(1H,6H)-dione] | 127 µM | 70.6 µM | 118 µM | 95.5 µM | > 500 µM
CC1(C)CC(=O)c2c(O)cc(=O)n(Cc3ccccc3)c2C1 [Compound 3g, 1-Benzyl-4-hydroxy-7,7-dimethyl-7,8-dihydroquinoline-2,5(1H,6H)-dione] | 32.4 µM | 26.9 µM | 18.4 µM | 29.1 µM | > 500 µM
CC1(C)CC(=O)c2c(O)cc(=O)n(-c3ccc(F)cc3)c2C1 [Compound 3h, 1-(4-Fluorophenyl)-4-hydroxy-7,7-dimethyl-7,8-dihydroquinoline-2,5(1H,6H)-dione] | 87.9 µM | 32.4 µM | 28.9 µM | 29.3 µM | > 500 µM
COc1ccc(-n2c3c(c(O)cc2=O)C(=O)CC(C)(C)C3)cc1 [Compound 3i, 4-Hydroxy-1-(4-methoxyphenyl)-7,7-dimethyl-7,8-dihydroquinoline-2,5(1H,6H)-dione] | 73 µM | 50.1 µM | 33.4 µM | 34.1 µM | > 500 µM
COc1ccccc1-n1c2c(c(O)cc1=O)C(=O)CC(C)(C)C2 [Compound 3j, 4-Hydroxy-1-(2-methoxyphenyl)-7,7-dimethyl-7,8-dihydroquinoline-2,5(1H,6H)-dione] | 78.8 µM | 81.4 µM | 38.2 µM | 43.6 µM | > 500 µM
COc1cccc2c1C(=O)c1c(O)c3c(c(O)c1C2=O)C[C@@](O)(C(=O)CO)C[C@@H]3O[C@H]1C[C@H](N)[C@H](O)[C@H](C)O1 [Doxorubicin, reference compound] |  | 2.3 µM | 5.8 µM |  | 
